Calls of active or inactive are those of the source. The calls are words filed in the database; no cut-off is given here.
Key:
Mus musculus [1] = assay: Teratogenic effect in SWV mouse assessed as live fetuses at 511 mg/kg, ip administered on morning of day 8 of gestation; type: toxicity, organism-based; parameters: dose 511 mg/kg, route intraperitoneal; settings: in vivo
In short: (§1)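 SWV inbred mice: two-month-old nulligravid females mated overnight with males and checked for vaginal plugs next morning; gestation onset taken as 10 p.m. the previous night. On gestation day 8.5 each dam got one ip injection, 0.55–2.7 mmol/kg, in 25% aqueous Cremophor EL (vehicle controls dosed alike), 10 μL/g body weight. Litters and implants tallied; resorptions and live fetuses reported as counts with percentages.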

Mus musculus [2] = assay: Anticonvulsant activity in CF1 albino mouse assessed as inhibition of maximal electroshock-induced seizures at 300 mg/kg, ip after 0.5 hrs; type: functional, organism-based; parameters: dose 300 mg/kg
In short: (§2)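 Test compounds suspended in 0.5% methylcellulose and given ip to adult male CF no. 1 albino mice (18-25 g) at 0.01 mL/g body weight before maximal electroshock challenge.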

Mus musculus [3] = assay: Teratogenic effect in SWV mouse assessed as resorptions at 310 mg/kg, ip administered on morning of day 8 of gestation; type: toxicity, organism-based; parameters: dose 310 mg/kg, route intraperitoneal; settings: in vivo; in short: as §1
Mus musculus [4] = assay: Anticonvulsant activity in CF1 albino mouse assessed as inhibition of maximal electroshock-induced seizures at 300 mg/kg, ip after 4 hrs; type: functional, organism-based; parameters: dose 300 mg/kg; in short: as §2
Rattus norvegicus [5] = assay: Neurotoxicity in Sprague-Dawley rat assessed as motor impairment at 30 mg/kg, po after 0.25 to 4 hrs; settings: in vivo
Mus musculus [6] = assay: Neurotoxicity in CF1 albino mouse assessed as motor impairment at 300 mg/kg, ip after 4 hrs; type: toxicity, organism-based; parameters: dose 300 mg/kg, route intraperitoneal; settings: in vivo
Mus musculus [7] = assay: Anticonvulsant activity in CF1 albino mouse assessed as inhibition of subcutaneous pentylenetetrazole-induced seizures at 100 mg/kg, ip after 0.5 hrs; type: functional, organism-based; parameters: dose 100 mg/kg
In short: (§3)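 Adult male CF no. 1 albino mice (18-25 g) dosed ip with compound suspended in 0.5% methylcellulose (0.01 mL/g). Convulsant: pentylenetetrazol dissolved in 0.9% saline as a 0.85% solution for mice, given subcutaneously.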

Mus musculus [8] = assay: Anticonvulsant activity in CF1 albino mouse assessed as inhibition of subcutaneous pentylenetetrazole-induced seizures at 300 mg/kg, ip after 0.5 hrs; type: functional, organism-based; parameters: dose 300 mg/kg; in short: as §3
Mus musculus [9] = assay: Anticonvulsant activity in CF1 albino mouse assessed as inhibition of subcutaneous pentylenetetrazole-induced seizures at 30 mg/kg, ip after 0.5 hrs; type: functional, organism-based; parameters: dose 30 mg/kg; in short: as §3
Mus musculus [10] = assay: Neurotoxicity in CF1 albino mouse assessed as motor impairment at 100 mg/kg, ip after 4 hrs; type: toxicity, organism-based; parameters: dose 100 mg/kg, route intraperitoneal; settings: in vivo
Mus musculus [11] = assay: Neurotoxicity in CF1 albino mouse assessed as motor impairment at 30 mg/kg, ip after 0.5 hrs; type: toxicity, organism-based; parameters: dose 30 mg/kg, route intraperitoneal; settings: in vivo
Rattus norvegicus [12] = organism: Rattus norvegicus; assay: Protective index, ratio of TD50 for rat to ED50 for maximal electroshock-induced rat seizure model
Mus musculus [13] = assay: Neurotoxicity in CF1 albino mouse assessed as motor impairment at 300 mg/kg, ip after 0.5 hrs; type: toxicity, organism-based; parameters: dose 300 mg/kg, route intraperitoneal; settings: in vivo
Mus musculus [14] = assay: Teratogenic effect in SWV mouse assessed as fetuses with neural tube deffects at 310 mg/kg, ip administered on morning of day 8 of gestation; type: toxicity, organism-based; parameters: dose 310 mg/kg, route intraperitoneal; settings: in vivo
In short: (§4)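 Two-month-old nulligravid SWV females were mated overnight and checked for vaginal plugs the next morning; gestation onset was set at 10 p.m. the previous night. On gestation day 8.5, each dam received a single ip injection (0.55-2.7 mmol/kg range) or vehicle (25% aqueous Cremophor EL) at 10 μL/g body weight. Litters were scored for implants, resorptions, live and dead fetuses, and fetuses with neural tube defects.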

Mus musculus [15] = assay: Anticonvulsant activity in CF1 albino mouse assessed as inhibition of maximal electroshock-induced seizures at 100 mg/kg, ip after 0.5 hrs; type: functional, organism-based; parameters: dose 100 mg/kg; in short: as §2
Mus musculus [16] = assay: Teratogenic effect in SWV mouse assessed as fetuses with neural tube deffects at 156 mg/kg, ip administered on morning of day 8 of gestation; type: toxicity, organism-based; parameters: dose 156 mg/kg, route intraperitoneal; settings: in vivo; in short: as §4
[17] = Teratogenic effect in SWV mouse assessed as dead fetuses at 91 mg/kg, ip administered on morning of day 8 of gestation; settings: in vivo
Mus musculus [18] = assay: Teratogenic effect in SWV mouse assessed as resorptions at 511 mg/kg, ip administered on morning of day 8 of gestation; type: toxicity, organism-based; parameters: dose 511 mg/kg, route intraperitoneal; settings: in vivo; in short: as §1
Mus musculus [19] = assay: Anticonvulsant activity in CF1 albino mouse assessed as inhibition of subcutaneous pentylenetetrazole-induced seizures at 300 mg/kg, ip after 4 hrs; type: functional, organism-based; parameters: dose 300 mg/kg; in short: as §3
Mus musculus [20] = assay: Teratogenic effect in SWV mouse assessed as live fetuses at 156 mg/kg, ip administered on morning of day 8 of gestation; type: toxicity, organism-based; parameters: dose 156 mg/kg, route intraperitoneal; settings: in vivo; in short: as §4
Mus musculus [21] = assay: Neurotoxicity in CF1 albino mouse assessed as motor impairment at 100 mg/kg, ip after 0.5 hrs; type: toxicity, organism-based; parameters: dose 100 mg/kg, route intraperitoneal; settings: in vivo
Rattus norvegicus [22] = assay: Anticonvulsant activity in po dosed rat assessed as inhibition of maximal electroshock-induced seizures
Mus musculus [23] = assay: Anticonvulsant activity in CF1 albino mouse assessed as inhibition of maximal electroshock-induced seizures at 30 mg/kg, ip after 4 hrs; type: functional, organism-based; parameters: dose 30 mg/kg; in short: as §2
[24] = Teratogenic effect in SWV mouse assessed as dead fetuses at 522 mg/kg, ip administered on morning of day 8 of gestation; settings: in vivo, read-out: Ratio TD50/ED50
Mus musculus [25] = assay: Neurotoxicity in CF1 albino mouse assessed as motor impairment at 30 mg/kg, ip after 4 hrs; type: toxicity, organism-based; parameters: dose 30 mg/kg, route intraperitoneal; settings: in vivo
Mus musculus [26] = assay: Anticonvulsant activity in CF1 albino mouse assessed as inhibition of maximal electroshock-induced seizures at 30 mg/kg, ip after 0.5 hrs; type: functional, organism-based; parameters: dose 30 mg/kg; in short: as §2
Mus musculus [27] = assay: Teratogenic effect in SWV mouse assessed as live fetuses at 310 mg/kg, ip administered on morning of day 8 of gestation; type: toxicity, organism-based; parameters: dose 310 mg/kg, route intraperitoneal; settings: in vivo; in short: as §4
Mus musculus [28] = assay: Anticonvulsant activity in CF1 albino mouse assessed as inhibition of subcutaneous pentylenetetrazole-induced seizures at 30 mg/kg, ip after 4 hrs; type: functional, organism-based; parameters: dose 30 mg/kg; in short: as §3
Mus musculus [29] = assay: Anticonvulsant activity in CF1 albino mouse assessed as inhibition of subcutaneous pentylenetetrazole-induced seizures at 100 mg/kg, ip after 4 hrs; type: functional, organism-based; parameters: dose 100 mg/kg; in short: as §3
Mus musculus [30] = assay: Teratogenic effect in SWV mouse assessed as resorptions at 156 mg/kg, ip administered on morning of day 8 of gestation; type: toxicity, organism-based; parameters: dose 156 mg/kg, route intraperitoneal; settings: in vivo; in short: as §1

Compound: CCCC(CC)C(=O)Nc1ccc(S(N)(=O)=O)cc1 (stereo not given)
- Activity (Mus musculus [1]): 1.5%
- Activity (Mus musculus [2]): inactive
- Activity (Mus musculus [3]): 72%
- Activity (Mus musculus [4]): Active
- Activity (Rattus norvegicus [5]): Non-toxic
- Activity (Mus musculus [6]): Non-toxic
- Activity (Mus musculus [7]): inactive
- Activity (Mus musculus [8]): inactive
- Activity (Mus musculus [9]): inactive
- Activity (Mus musculus [10]): Non-toxic
- Activity (Mus musculus [11]): Non-toxic
- Ratio TD50/ED50 (Rattus norvegicus [12]): >43.1
- Activity (Mus musculus [13]): Non-toxic
- Activity (Mus musculus [14]): 13.3%
- Activity (Mus musculus [15]): inactive
- Activity (Mus musculus [16]): 1%
- ED50 [17]: 11.6 mg/kg
- Activity (Mus musculus [18]): 98.5%
- Activity (Mus musculus [19]): inactive
- Activity (Mus musculus [20]): 84.3%
- Activity (Mus musculus [21]): Non-toxic
- ED50 (Rattus norvegicus [22]): 11.6 mg/kg
- Activity (Mus musculus [23]): inactive
- selectivity ratio [24]: 43.1
- Activity (Mus musculus [25]): Non-toxic
- Activity (Mus musculus [26]): inactive
- Activity (Mus musculus [27]): 28%
- Activity (Mus musculus [28]): inactive
- Activity (Mus musculus [29]): inactive
- Activity (Mus musculus [30]): 15.7%
